Tests used:
Cannabinoid receptor 1 = Cannabinoid receptor 1 (Rattus norvegicus, UniProt P20272); assay: Inhibitory activity, measured by displacement [3H]CP-55940 from cannabinoid receptor (CB1) in rat brain; type: tissue-based
[1] = Inhibitory activity at GABA B receptor, measured by the ability to displace [3H]baclofen from GABA B receptor in rat brain; type: tissue-based
[2] = target: GABA-A receptor; anion channel; assay: Inhibitory activity at GABA A receptor, measured by the ability to displace [35S]TBPS from GABA A receptor in rat brain; type: tissue-based
[3] = target: GABA-A receptor; anion channel; assay: Inhibitory activity at GABA A receptor, measured by the ability to displace [3H]GABA from GABA A receptor in rat brain; type: tissue-based
[4] = target: GABA-A receptor; anion channel; assay: Inhibitory activity at GABA A receptor, measured by the ability to displace [3H]flumazenil from GABA A receptor in rat brain; type: tissue-based
[5] = target: GABA-A receptor; anion channel; assay: Inhibitory activity at GABA A receptor, measured by the ability to displace [3H]zolpidem from GABA A receptor in rat brain; type: tissue-based
[6] = target: T1, Gastrin/cholecystokinin type B receptor (Rattus norvegicus, UniProt P30553); assay: Inhibitory activity by measuring its ability to displace [3H]L-365260 from cholecystokinin receptor in rat brain; type: tissue-based
T1 sequence (P30553 whole entry): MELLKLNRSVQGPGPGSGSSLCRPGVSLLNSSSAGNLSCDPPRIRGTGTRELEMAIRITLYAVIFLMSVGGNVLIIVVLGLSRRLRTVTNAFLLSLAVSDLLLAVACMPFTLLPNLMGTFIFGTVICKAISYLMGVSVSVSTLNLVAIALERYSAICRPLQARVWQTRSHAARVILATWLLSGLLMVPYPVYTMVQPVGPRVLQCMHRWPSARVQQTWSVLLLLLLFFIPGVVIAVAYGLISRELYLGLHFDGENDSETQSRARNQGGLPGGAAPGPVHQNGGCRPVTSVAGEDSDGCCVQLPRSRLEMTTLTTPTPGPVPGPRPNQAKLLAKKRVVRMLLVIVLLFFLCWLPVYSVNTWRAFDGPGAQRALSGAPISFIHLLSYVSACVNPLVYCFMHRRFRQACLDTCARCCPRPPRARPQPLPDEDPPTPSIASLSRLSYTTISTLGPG

[7] = target: Adrenergic receptor alpha; assay: Inhibitory activity by measuring its ability to displace [3H]WB-4101 from alpha-adrenergic receptor in rat brain; type: tissue-based
[8] = target: Adrenergic receptor alpha; assay: Inhibitory activity by measuring its ability to displace [3H]clonidine from alpha-adrenergic receptor in rat brain; type: tissue-based
Adrenergic receptor beta = Adrenergic receptor beta (Rattus norvegicus, UniProt P18090+P10608+P26255); assay: Inhibitory activity by measuring its ability to displace [125I]pindolol from beta-adrenergic receptor in rat brain; type: tissue-based
[9] = Inhibitory activity by measuring its ability to displace [3H]glycine from glycine receptor in rat brain; type: tissue-based
Glutamate NMDA receptor = assay: Inhibitory activity by measuring its ability to displace [3H]-MK-801 from glutamate(NMDA) receptor in rat brain; type: tissue-based
[10] = Tested for inhibitory activity by measuring its ability to displace [3H]AMPA from glutamate (non-NMDA) receptor in rat brain; type: tissue-based
[11] = Inhibitory activity by measuring its ability to displace [3H]spiperone from dopamine or serotonin 5-HT-1 receptors in rat brain; type: tissue-based
Translocator protein = Translocator protein (Rattus norvegicus, UniProt P16257); assay: Binding affinity against mitochondrial DBI complex (peripheral benzodiazepine receptor) using primary cultures of glial cells
Outline: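 Glia from cerebella of 8-day-old Sprague–Dawley rat pups, trypsin-dissociated and grown 14 days (~95% astroglia). Cells lysed in 50 mM Hepes pH 7.4, 4 μg protein per tube. Incubated with [3H]4'-chlorodiazepam and competitor for 90 min at 4 °C, then filtered. Nonspecific binding defined with 10 μM 4'-chlorodiazepam. Triplicate competition curves; IC50 by nonlinear regression, converted to Ki (Bylund–Yamamura).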

Translocator protein, sequence (P16257 whole entry, looked up): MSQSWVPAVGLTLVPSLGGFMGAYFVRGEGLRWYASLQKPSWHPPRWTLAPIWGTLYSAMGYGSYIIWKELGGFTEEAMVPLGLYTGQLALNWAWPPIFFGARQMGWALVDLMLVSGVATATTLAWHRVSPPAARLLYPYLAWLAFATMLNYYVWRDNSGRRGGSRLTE
Cannabinoid receptor 1, sequence (P20272 whole entry): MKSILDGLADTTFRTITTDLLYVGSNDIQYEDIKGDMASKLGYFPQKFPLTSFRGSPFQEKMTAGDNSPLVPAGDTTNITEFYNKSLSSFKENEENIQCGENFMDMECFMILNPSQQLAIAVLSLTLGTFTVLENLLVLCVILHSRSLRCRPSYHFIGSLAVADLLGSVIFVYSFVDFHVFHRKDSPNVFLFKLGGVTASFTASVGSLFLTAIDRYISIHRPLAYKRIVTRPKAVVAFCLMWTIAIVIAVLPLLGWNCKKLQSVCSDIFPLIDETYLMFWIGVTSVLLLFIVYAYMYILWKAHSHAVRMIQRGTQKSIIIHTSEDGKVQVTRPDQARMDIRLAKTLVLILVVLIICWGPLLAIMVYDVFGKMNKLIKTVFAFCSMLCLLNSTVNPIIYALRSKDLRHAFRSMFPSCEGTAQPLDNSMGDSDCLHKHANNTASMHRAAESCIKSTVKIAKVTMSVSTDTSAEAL

IC50 (Cannabinoid receptor 1) [µM] | IC50 [1] [µM] | IC50 [2] [µM] | IC50 [3] [µM] | IC50 [4] [µM] | IC50 [5] [µM] | IC50 [6] [µM] | IC50 [7] [µM] | IC50 [8] [µM] | IC50 (Adrenergic receptor beta) [µM] | IC50 [9] [µM] | IC50 (Glutamate NMDA receptor) [µM] | IC50 [10] [µM] | IC50 [11] [µM] | Ki (Translocator protein) [µM] | SMILES
> 1 | > 1 | > 1 | > 1 | > 1 | > 1 | > 1 | > 1 | > 1 | > 1 | > 1 | > 1 | > 1 | > 1 | 0.066 | CCCN(CCC)C(=O)Cc1c(-c2ccc(C)cc2)[nH]c2ccc(C)cc12
> 1 | > 1 | > 1 | > 1 | > 1 | > 1 | > 1 | > 1 | > 1 | > 1 | > 1 | > 1 | > 1 | > 1 | > 1 | CCCCCCN(CCCCCC)C(=S)Cc1c(-c2ccc(F)cc2)[nH]c2ccccc12
> 1 | > 1 | > 1 | > 1 | > 1 | > 1 | > 1 | > 1 | > 1 | > 1 | > 1 | > 1 | > 1 | > 1 | 0.304 | CCCN(CCC)C(=O)Cc1c(-c2cccs2)[nH]c2ccccc12
> 1 | > 1 | > 1 | > 1 | > 1 | > 1 | > 1 | > 1 | > 1 | > 1 | > 1 | > 1 | > 1 | > 1 | 0.211 | CCCN(CCC)C(=O)Cc1c(-c2ccccc2)[nH]c2c(F)cccc12
> 1 | > 1 | > 1 | > 1 | > 1 | > 1 | > 1 | > 1 | > 1 | > 1 | > 1 | > 1 | > 1 | > 1 | 0.17 | CN(C)C(=O)Cc1c(-c2ccccc2)[nH]c2ccccc12
> 1 | > 1 | > 1 | > 1 | > 1 | > 1 | > 1 | > 1 | > 1 | > 1 | > 1 | > 1 | > 1 | > 1 | 0.1 | CCCN(CCC)C(=O)Cc1c(-c2ccccc2)[nH]c2ccccc12
> 1 | > 1 | > 1 | > 1 | > 1 | > 1 | > 1 | > 1 | > 1 | > 1 | > 1 | > 1 | > 1 | > 1 | 0.328 | CCCN(CCC)C(=O)Cc1c2n(c3ccccc13)CCCc1ccccc1-2
> 1 | > 1 | > 1 | > 1 | > 1 | > 1 | > 1 | > 1 | > 1 | > 1 | > 1 | > 1 | > 1 | > 1 | 0.338 | O=C(Cc1c(-c2ccccc2)[nH]c2ccccc12)N1CCCC1
> 1 | > 1 | > 1 | > 1 | > 1 | > 1 | > 1 | > 1 | > 1 | > 1 | > 1 | > 1 | > 1 | > 1 | 0.135 | CCCCCCN(C)C(=O)Cc1c(-c2ccc(F)cc2)[nH]c2ccccc12
> 1 | > 1 | > 1 | > 1 | > 1 | > 1 | > 1 | > 1 | > 1 | > 1 | > 1 | > 1 | > 1 | > 1 | 0.066 | CCCN(CCC)C(=O)Cc1c(-c2ccc(Cl)cc2)[nH]c2ccccc12
> 1 | > 1 | > 1 | > 1 | > 1 | > 1 | > 1 | > 1 | > 1 | > 1 | > 1 | > 1 | > 1 | > 1 | 0.15 | Cc1ccc(-c2[nH]c3ccc(C)cc3c2CC(=O)N(C)C)cc1
> 1 | > 1 | > 1 | > 1 | > 1 | > 1 | > 1 | > 1 | > 1 | > 1 | > 1 | > 1 | > 1 | > 1 | 0.476 | O=C(Cc1c(-c2ccc(F)cc2)[nH]c2ccccc12)Nc1ccccc1Br
> 1 | > 1 | > 1 | > 1 | > 1 | > 1 | > 1 | > 1 | > 1 | > 1 | > 1 | > 1 | > 1 | > 1 | 0.8 | CCCN(CCC)C(=O)C(C)c1c(-c2ccc(Cl)cc2)[nH]c2ccccc12 (centres undefined)
> 1 | > 1 | > 1 | > 1 | > 1 | > 1 | > 1 | > 1 | > 1 | > 1 | > 1 | > 1 | > 1 | > 1 | 0.156 | CCN(CC)C(=O)Cc1c(-c2ccccc2)[nH]c2ccccc12
> 1 | > 1 | > 1 | > 1 | > 1 | > 1 | > 1 | > 1 | > 1 | > 1 | > 1 | > 1 | > 1 | > 1 | 0.678 | CCCN(CCC)C(=O)Cc1c(-c2cccc(Cl)c2)[nH]c2ccccc12
> 1 | > 1 | > 1 | > 1 | > 1 | > 1 | > 1 | > 1 | > 1 | > 1 | > 1 | > 1 | > 1 | > 1 | 0.078 | CCCN(CCC)C(=O)Cc1c(-c2cccs2)[nH]c2ccc(Cl)cc12
> 1 | > 1 | > 1 | > 1 | > 1 | > 1 | > 1 | > 1 | > 1 | > 1 | > 1 | > 1 | > 1 | > 1 |  | O=C1Cc2c([nH]c3ccccc23)-c2ccccc2N1 [PAULLONE]

— ChEMBL document CHEMBL1126834, “Chemistry, binding affinities, and behavioral properties of a new class of "antineophobic" mitochondrial DBI receptor complex (mDRC) ligands” (J Med Chem, 1993)
